Measurements taken from ChEMBL document CHEMBL4373687, “Introducing nitrogen atoms to amidoalkylindoles: potent and selective cannabinoid type 2 receptor agonists with improved aqueous solubility” (Medchemcomm, 2019).

Molecular target: T1, Cannabinoid receptor 1 (Homo sapiens, UniProt P21554)
Assay: Agonist activity at human CB1-receptor expressed in CHO-K1 cells coexpressing G-alpha16 by Fluo-4-AM dye based calcium mobilization assay
Assay type: cell-based
Conditions: cho-k1; call rule not given here

T1 sequence (P21554 whole entry): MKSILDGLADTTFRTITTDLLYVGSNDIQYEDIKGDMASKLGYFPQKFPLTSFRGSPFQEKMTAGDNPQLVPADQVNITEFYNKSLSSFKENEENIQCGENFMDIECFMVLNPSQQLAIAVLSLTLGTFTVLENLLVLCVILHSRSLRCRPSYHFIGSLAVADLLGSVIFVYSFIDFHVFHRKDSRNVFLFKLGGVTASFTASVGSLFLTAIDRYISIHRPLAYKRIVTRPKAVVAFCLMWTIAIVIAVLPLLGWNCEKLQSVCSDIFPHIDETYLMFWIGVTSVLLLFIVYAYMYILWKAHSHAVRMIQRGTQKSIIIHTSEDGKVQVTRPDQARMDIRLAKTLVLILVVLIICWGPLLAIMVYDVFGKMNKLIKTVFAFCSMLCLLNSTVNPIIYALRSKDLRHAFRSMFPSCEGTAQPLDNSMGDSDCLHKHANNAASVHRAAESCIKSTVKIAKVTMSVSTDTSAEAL

Row | Compound | EC50
1 | O=C(NC12CC3CC(CC(C3)C1)C2)c1cc2cnccc2n1CCN1CCOCC1 | Not Active
2 | O=C(NC12CC3CC(CC(C3)C1)C2)c1c[nH]c2cccnc12 | Not Active
3 | O=C(NC12CC3CC(CC(C3)C1)C2)c1cc2cnccc2[nH]1 | Not Active
4 | O=C(NC12CC3CC(CC(C3)C1)C2)c1nc2ccccc2[nH]1 | Not Active
5 | O=C(NC12CC3CC(CC(C3)C1)C2)c1cn(CCN2CCOCC2)c2cccnc12 | Not Active

Same assay, conditions: read-out: EC50

Row | Compound | EC50 [nM]
6 | CCCCCn1cc(C(=O)NC23CC4CC(CC(C4)C2)C3)c2cccnc21 | 740

Molecular target: T1, Cannabinoid receptor 1
Assay: Agonist activity at human CB1-receptor expressed in CHO-K1 cells coexpressing G-alpha16 assessed as maximum efficacy by Fluo-4-AM dye based calcium mobilization assay relative to CP55940
Assay type: cell-based
Conditions: not given
Summary of the method: (§1)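 CHO-K1 cells stably co-expressing Gα16 and human CB1 or CB2, seeded 24 h. Loaded with 2 μM fluo-4 AM in HBSS (with sulfinpyrazone, pH 7.4) at 37 °C for 45 min. Compound added and calcium fluorescence recorded (ex 485/em 525 nm). CP55940 positive control, DMSO negative control. Compounds with >50% activation at 10 μM got eight-point curves in triplicate, sigmoidal fit for EC50.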

Row | Compound | Emax [%]
7 | CCCCCn1cc(C(=O)NC23CC4CC(CC(C4)C2)C3)c2cccnc21 | 39.1

Molecular target: T2, Cannabinoid receptor 2 (Homo sapiens, UniProt P34972)
Assay: Agonist activity at human CB2-receptor expressed in CHO-K1 cells coexpressing G-alpha16 by Fluo-4-AM dye based calcium mobilization assay
Assay type: functional, cell-based
Conditions: cho-k1

T2 sequence (P34972 whole entry): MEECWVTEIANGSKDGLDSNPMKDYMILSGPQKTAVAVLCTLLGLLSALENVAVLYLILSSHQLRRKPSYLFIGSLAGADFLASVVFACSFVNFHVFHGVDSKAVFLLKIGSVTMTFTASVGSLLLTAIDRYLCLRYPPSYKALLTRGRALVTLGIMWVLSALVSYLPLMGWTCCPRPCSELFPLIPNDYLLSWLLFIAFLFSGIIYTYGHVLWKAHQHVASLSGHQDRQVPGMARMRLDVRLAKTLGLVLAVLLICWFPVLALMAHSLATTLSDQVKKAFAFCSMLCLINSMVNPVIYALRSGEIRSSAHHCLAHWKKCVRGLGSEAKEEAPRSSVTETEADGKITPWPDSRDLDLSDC

Row | Compound | EC50
8 | O=C(NC12CC3CC(CC(C3)C1)C2)c1cc2cnccc2n1CCN1CCOCC1 | Not Active
9 | O=C(NC12CC3CC(CC(C3)C1)C2)c1c[nH]c2cccnc12 | Not Active
10 | O=C(NC12CC3CC(CC(C3)C1)C2)c1cn(CCN2CCOCC2)c2cccnc12 | Not Active

Same assay, conditions: read-out: EC50

Row | Compound | EC50 [nM]
11 | CCCCCn1cc(C(=O)NC23CC4CC(CC(C4)C2)C3)c2cccnc21 | 32
12 | O=C(NC12CC3CC(CC(C3)C1)C2)c1cc2cnccc2[nH]1 | 2000
13 | O=C(NC12CC3CC(CC(C3)C1)C2)c1nc2ccccc2[nH]1 | 520

Molecular target: T2, Cannabinoid receptor 2
Assay: Agonist activity at human CB2-receptor expressed in CHO-K1 cells coexpressing G-alpha16 assessed as maximum efficacy by Fluo-4-AM dye based calcium mobilization assay relative to CP55940
Assay type: functional, cell-based
Conditions: not given
Summary of the method: as §1

Row | Compound | Emax [%]
14 | CCCCCn1cc(C(=O)NC23CC4CC(CC(C4)C2)C3)c2cccnc21 | 79.4
15 | O=C(NC12CC3CC(CC(C3)C1)C2)c1cc2cnccc2[nH]1 | 121
16 | O=C(NC12CC3CC(CC(C3)C1)C2)c1nc2ccccc2[nH]1 | 85.3

Molecular target: T1, Cannabinoid receptor 1
Assay: Antagonist activity at human CB1-receptor expressed in CHO-K1 cells coexpressing G-alpha16 pre-incubated for 10 mins and later treated with 100 nM CB-receptor agonist, CP55940 by Fluo-4-AM dye based calcium mobilization assay
Assay type: cell-based
Conditions: not given
Summary of the method: (§2)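 CHO-K1 cells stably co-expressing Gα16 and human CB1 or CB2, loaded with 2 μM fluo-4 AM in HBSS pH 7.4 at 37 °C for 45 min. Pre-incubated with compound for 10 min at room temperature, then CP55940 added at 100 nM. Peak calcium read over 60 s (ex 485/em 525 nm). Rimonabant positive control. Actives got eight-point curves in triplicate, sigmoidal fit for IC50.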

Row | Compound | IC50
17 | CCCCCn1cc(C(=O)NC23CC4CC(CC(C4)C2)C3)c2cccnc21 | Not Active
18 | O=C(NC12CC3CC(CC(C3)C1)C2)c1cc2cnccc2n1CCN1CCOCC1 | Not Active
19 | O=C(NC12CC3CC(CC(C3)C1)C2)c1c[nH]c2cccnc12 | Not Active
20 | O=C(NC12CC3CC(CC(C3)C1)C2)c1cc2cnccc2[nH]1 | Not Active
21 | O=C(NC12CC3CC(CC(C3)C1)C2)c1nc2ccccc2[nH]1 | Not Active
22 | O=C(NC12CC3CC(CC(C3)C1)C2)c1cn(CCN2CCOCC2)c2cccnc12 | Not Active

Molecular target: T2, Cannabinoid receptor 2
Assay: Antagonist activity at human CB2-receptor expressed in CHO-K1 cells coexpressing G-alpha16 pre-incubated for 10 mins and later treated with 100 nM CB-receptor agonist, CP55940 by Fluo-4-AM dye based calcium mobilization assay
Assay type: functional, cell-based
Conditions: cho-k1
Summary of the method: as §2

Row | Compound | IC50
23 | CCCCCn1cc(C(=O)NC23CC4CC(CC(C4)C2)C3)c2cccnc21 | Not Active
24 | O=C(NC12CC3CC(CC(C3)C1)C2)c1cc2cnccc2n1CCN1CCOCC1 | Not Active
25 | O=C(NC12CC3CC(CC(C3)C1)C2)c1c[nH]c2cccnc12 | Not Active
26 | O=C(NC12CC3CC(CC(C3)C1)C2)c1cc2cnccc2[nH]1 | Not Active
27 | O=C(NC12CC3CC(CC(C3)C1)C2)c1nc2ccccc2[nH]1 | Not Active
28 | O=C(NC12CC3CC(CC(C3)C1)C2)c1cn(CCN2CCOCC2)c2cccnc12 | Not Active

Molecular target: T1, Cannabinoid receptor 1
Assay: Agonist activity at human CB1-receptor expressed in CHO-K1 cells coexpressing G-alpha16 at 10 uM by Fluo-4-AM dye based calcium mobilization assay
Assay type: cell-based
Conditions: cho-k1, 10 µM
Summary of the method: as §1

Row | Compound | Activity [%]
29 | CCCCCn1cc(C(=O)NC23CC4CC(CC(C4)C2)C3)c2cccnc21 | > 50
30 | O=C(NC12CC3CC(CC(C3)C1)C2)c1cc2cnccc2n1CCN1CCOCC1 | < 50
31 | O=C(NC12CC3CC(CC(C3)C1)C2)c1c[nH]c2cccnc12 | < 50
32 | O=C(NC12CC3CC(CC(C3)C1)C2)c1cc2cnccc2[nH]1 | < 50
33 | O=C(NC12CC3CC(CC(C3)C1)C2)c1nc2ccccc2[nH]1 | < 50
34 | O=C(NC12CC3CC(CC(C3)C1)C2)c1cn(CCN2CCOCC2)c2cccnc12 | < 50

Molecular target: T2, Cannabinoid receptor 2
Assay: Agonist activity at human CB2-receptor expressed in CHO-K1 cells coexpressing G-alpha16 at 10 uM by Fluo-4-AM dye based calcium mobilization assay
Assay type: functional, cell-based
Conditions: not given
Summary of the method: as §1

Row | Compound | Activity [%]
35 | CCCCCn1cc(C(=O)NC23CC4CC(CC(C4)C2)C3)c2cccnc21 | > 50
36 | O=C(NC12CC3CC(CC(C3)C1)C2)c1cc2cnccc2n1CCN1CCOCC1 | < 50
37 | O=C(NC12CC3CC(CC(C3)C1)C2)c1c[nH]c2cccnc12 | < 50
38 | O=C(NC12CC3CC(CC(C3)C1)C2)c1cc2cnccc2[nH]1 | > 50
39 | O=C(NC12CC3CC(CC(C3)C1)C2)c1nc2ccccc2[nH]1 | > 50
40 | O=C(NC12CC3CC(CC(C3)C1)C2)c1cn(CCN2CCOCC2)c2cccnc12 | < 50

Molecular target: T2, Cannabinoid receptor 2
Assay: Antagonist activity at human CB2-receptor expressed in CHO-K1 cells coexpressing G-alpha16 at 10 uM pre-incubated for 10 mins and later treated with 100 nM CB-receptor agonist, CP55940 by Fluo-4-AM dye based calcium mobilization assay
Assay type: functional, cell-based
Conditions: not given
Summary of the method: as §2

Row | Compound | inhibition [%]
41 | CCCCCn1cc(C(=O)NC23CC4CC(CC(C4)C2)C3)c2cccnc21 | < 50
42 | O=C(NC12CC3CC(CC(C3)C1)C2)c1cc2cnccc2n1CCN1CCOCC1 | < 50
43 | O=C(NC12CC3CC(CC(C3)C1)C2)c1c[nH]c2cccnc12 | < 50
44 | O=C(NC12CC3CC(CC(C3)C1)C2)c1cc2cnccc2[nH]1 | < 50
45 | O=C(NC12CC3CC(CC(C3)C1)C2)c1nc2ccccc2[nH]1 | < 50
46 | O=C(NC12CC3CC(CC(C3)C1)C2)c1cn(CCN2CCOCC2)c2cccnc12 | < 50

Molecular target: T1, Cannabinoid receptor 1
Assay: Antagonist activity at human CB1-receptor expressed in CHO-K1 cells coexpressing G-alpha16 at 10 uM pre-incubated for 10 mins and later treated with 100 nM CB-receptor agonist, CP55940 by Fluo-4-AM dye based calcium mobilization assay
Assay type: cell-based
Conditions: not given
Summary of the method: as §2

Row | Compound | inhibition at 10 µM [%]
47 | CCCCCn1cc(C(=O)NC23CC4CC(CC(C4)C2)C3)c2cccnc21 | < 50
48 | O=C(NC12CC3CC(CC(C3)C1)C2)c1cc2cnccc2n1CCN1CCOCC1 | < 50
49 | O=C(NC12CC3CC(CC(C3)C1)C2)c1c[nH]c2cccnc12 | < 50
50 | O=C(NC12CC3CC(CC(C3)C1)C2)c1cc2cnccc2[nH]1 | < 50
51 | O=C(NC12CC3CC(CC(C3)C1)C2)c1nc2ccccc2[nH]1 | < 50
52 | O=C(NC12CC3CC(CC(C3)C1)C2)c1cn(CCN2CCOCC2)c2cccnc12 | < 50
